# From PubChem BioAssay
# Compounds with a hit are over-represented: about 2.2% of the library has one in this group of screens.
# IMP-1 inh-1: inhibitors of Pseudomonas aeruginosa IMP-1 metallo-beta-lactamase; purified IMP-1, nitrocefin hydrolysis, epi-absorbance fluorescence; inhibition, % at 5.6 µM; 0.45% of 290,000 active;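 active = inhibition above the mean plus 3 SD of all compounds in the same screening run, cut at about 4.5% in these data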
#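 System: Purified IMP-1 | Read-out basis: Percent enzyme inhibition | Controls: IMP-1 with DMSO as 0%, enzyme-free DMSO as 100% | Replicates: One well per compound | Doses: 5.6 µM nominal single concentration | Detection: Epi-absorbance fluorescence, 480 nm excitation, 530 nm emission | Incubation: 25 °C, 15 min preincubation, 25 min reaction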
# CR mimetic SO: yeast age-related superoxide inhibition as caloric restriction mimetic; 0.18% of 330,000 active; superoxide response (% of plate mean), % at 10 µM; AID 2690; S. cerevisiae aged cells, superoxide DHE fluorescence; active compounds read low;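 active = superoxide response under a set limit, about three screen SD below normal, cut at about 65% in these data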;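 note: yeast aged for seven days with compound at 30 °C before DHE staining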
# PvdQ acylase: P. aeruginosa PvdQ acylase inhibition; AID 488965; 0.063% of 340,000 active; purified PvdQ acylase, fluorescence plate reader; inhibition, % at 10 µM; in the data active = inhibition above about 30%, passing the limit was not always enough
# PHOSPHO1 inh: inhibitors of human PHOSPHO1 phosphatase; Q8TCT1; AID 1565; 1.1% of 290,000 active; recombinant PHOSPHO1, absorbance phosphatase assay; inhibition, % at 13.3 µM; in the data active = inhibition above about 60%
# Target sequence (Q8TCT1 whole entry, looked up): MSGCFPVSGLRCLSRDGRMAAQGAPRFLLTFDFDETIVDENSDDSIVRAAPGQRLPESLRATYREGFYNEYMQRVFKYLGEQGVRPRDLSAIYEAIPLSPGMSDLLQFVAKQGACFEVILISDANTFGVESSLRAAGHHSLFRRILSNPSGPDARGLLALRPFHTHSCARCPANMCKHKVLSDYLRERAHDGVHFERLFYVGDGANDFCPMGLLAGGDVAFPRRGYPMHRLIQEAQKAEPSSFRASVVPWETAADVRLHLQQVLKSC
# VIM-2 inh: inhibitors of Pseudomonas aeruginosa VIM-2 metallo-beta-lactamase; purified VIM-2, nitrocefin hydrolysis, epi-absorbance fluorescence; inhibition, % at 5.6 µM; 0.89% of 290,000 active; AID 1527;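 active = inhibition above the mean of all tested compounds plus 3 SD, cutoff set per screening run, cut at about 7.5% in these data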;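 note: red hydrolysis product quenches plate fluorescence so inhibitors raise well fluorescence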
# IMP-1 inh-2: selectivity counter-screen for VIM-2 inhibitors: IMP-1 metallo-beta-lactamase inhibitors; inhibition, % at 5.6 µM; shares compounds with VIM-2 inh; purified IMP-1, nitrocefin hydrolysis, epi-absorbance fluorescence; 1,300 tested, under 10 active; call rule not given here
# VIM-2 FRET inh: inhibits VIM-2 in FRET assay to exclude epi-absorbance artifacts; AID 1857; 23% of 1,300 active; inhibition, % at 5.6 µM; shares compounds with VIM-2 inh; purified VIM-2, CCF2 FRET substrate hydrolysis;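 active = inhibition above the mean of all tested compounds plus 3 SD, cut at about 19% in these data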
# TEM-1 inh: selectivity counter-screen for VIM-2 inhibitors: E. coli TEM-1 inhibitors | shares compounds with VIM-2 inh | Purified TEM-1, nitrocefin hydrolysis, epi-absorbance fluorescence | inhibition, % at 5.6 µM | 3% of 1,300 active;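 active = inhibition above that campaign's mean inhibition plus 3 SD, cut at about 0.46% in these data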
# Target sequence (P62593 whole entry, looked up): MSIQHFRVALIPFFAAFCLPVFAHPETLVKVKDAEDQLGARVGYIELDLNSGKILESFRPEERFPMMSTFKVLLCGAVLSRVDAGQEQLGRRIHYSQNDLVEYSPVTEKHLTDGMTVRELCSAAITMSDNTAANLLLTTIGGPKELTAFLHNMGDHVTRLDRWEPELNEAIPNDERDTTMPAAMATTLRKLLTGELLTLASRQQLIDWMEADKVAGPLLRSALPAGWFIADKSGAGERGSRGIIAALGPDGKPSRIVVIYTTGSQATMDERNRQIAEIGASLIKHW
# VIM-2 inh conf: confirmation of P. aeruginosa VIM-2 metallo-beta-lactamase inhibitors; shares compounds with VIM-2 inh; purified VIM-2, nitrocefin hydrolysis, epi-absorbance; inhibition, % at 5.6 µM; 96% of 1,300 active; AID 2187;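 active = inhibition of the VIM-2 beta-lactamase enzyme above about 11% from the earlier first-round screen, limit read from the data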
# Numbers stand for hits; – = inactive; · = no result shown.
SMILES,IMP-1 inh-1,CR mimetic SO,PvdQ acylase,PHOSPHO1 inh,VIM-2 inh,IMP-1 inh-2,VIM-2 FRET inh,TEM-1 inh,VIM-2 inh conf
O=C(O)c1cccc2c1C(=O)c1ccccc1C2=O,–,–,–,–,–,·,·,·,·
CC(C)c1cc(N2CCN(C(=O)c3ccco3)CC2)n2c(nc3ccccc32)c1C#N,–,–,–,–,15,–,–,–,32
O=[N+]([O-])c1cc(CN2CCCC2)c2cccnc2c1O,–,–,–,–,38,–,–,–,44
CCOC(=O)/C=c1/s/c(=C/c2ccccc2OC)c(=O)n1CC(=O)N1CCOCC1,·,·,–,·,·,·,·,·,·
CN(C)S(=O)(=O)c1cccc(NC(=O)CCc2nc3cc(S(=O)(=O)N4CCOCC4)ccc3n2C)c1,·,–,–,·,·,·,·,·,·
c1ccc2c(c1)oc1c(Nc3ccc(CN4CCOCC4)cc3)ncnc12,–,–,–,–,15,–,–,–,25
Fc1ccc(-c2ccc(/C=N/n3cnnc3)o2)cc1,–,–,–,–,18,–,–,–,30
CCOC(=O)c1ccccc1N/C=C1\CCCCC1=O,–,–,–,–,13.8,–,23.9,–,26.6
CCOc1ccccc1C(=O)Nc1ccc(S(=O)(=O)N2CCOCC2)cc1,–,–,–,–,–,·,·,·,·
O=C(CSc1nnc(NC(=O)c2ccccc2F)s1)NCc1ccco1,–,–,–,–,41.1,–,68.4,–,48.8
COC(=O)c1c(-c2ccncc2)csc1NC(=O)c1ccoc1C,–,–,–,–,50.2,–,–,–,73.9
Cc1c(OCC(=O)NCCCN2CCCC2=O)ccc2c3c(c(=O)oc12)CCC3,–,–,–,–,23,–,–,–,29
O=[N+]([O-])c1cc(CN2CCN(c3cccc(C(F)(F)F)c3)CC2)c2cccnc2c1O,–,–,–,–,35,–,–,–,15
OCCCn1c(-c2ccccc2)n[nH]c1=S,–,–,–,–,–,·,·,·,·
O=C(CSc1nc2ccccc2c(=O)[nH]1)N1CCOCC1,–,–,–,–,–,·,·,·,·
O=C(NCc1cccnc1)c1cccn2c(=O)c3sccc3nc12,–,–,–,–,26,–,–,–,51
CCN1CCN(c2ccc(NC(=O)c3ccc(Br)o3)cc2)CC1,–,·,–,·,14.6,–,–,–,24.3
CCOC(=O)c1cc(-c2ccncc2)nc2c1c(C)nn2-c1ccccn1,–,–,–,·,42.4,–,–,–,57.6
COc1ccc(S(=O)(=O)N(C)C[C@H]2Oc3c(NS(=O)(=O)c4cn(C)cn4)cccc3C(=O)N([C@H](C)CO)C[C@@H]2C)cc1,·,–,–,·,·,·,·,·,·
CCOc1ccc(-c2nnc(-c3ccncc3)o2)cc1OCC,–,–,–,–,24,–,–,–,31
O=C(O)C(c1ccccc1)N1C(=O)/C(=C\c2ccc(O)c(O)c2)SC1=S (configuration not stated),–,–,–,–,31,–,50,–,31
O=S(=O)(c1cnc[nH]1)N1CCN(C(c2ccc(F)cc2)c2ccc(F)cc2)CC1,–,–,–,–,–,·,·,·,·
CN1CCN(C(=O)CSc2nc(-c3cccs3)cc(-c3cccs3)c2C#N)CC1,–,–,–,–,45,–,–,–,70
O=C(CSc1nc2ccccc2n1CC(=O)N1CCOCC1)N1CCCC1,–,–,–,–,–,·,·,·,·
CCOC(=O)C(C)Sc1nc(-c2ccccn2)ncc1OC (configuration not stated),–,–,–,–,35,–,–,–,43
SMILES,IMP-1 inh-1,CR mimetic SO,PvdQ acylase,PHOSPHO1 inh,VIM-2 inh,IMP-1 inh-2,VIM-2 FRET inh,TEM-1 inh,VIM-2 inh conf
COc1cc(/C=N/N(C)C2=NS(=O)(=O)c3ccccc32)cc(OC)c1OC,–,–,–,–,32,–,–,–,35
CCCc1cc(=O)oc2cc(OCC(=O)NCc3ccccn3)ccc12,–,–,–,–,–,·,·,·,·
CCCn1c2ccc(C)cc2c2nnc(SCCN3CCOCC3)nc21,–,–,–,–,16.7,–,–,–,27.3
NS(=O)(=O)c1cccc(NC(=O)CSc2n[nH]c(-c3ccccc3Br)n2)c1,·,·,–,·,·,·,·,·,·
Cc1cc(C(F)(F)F)n(-c2nc(C(=O)O)cs2)n1,–,–,–,–,–,·,·,·,·
O=c1cc(CN2CCN(CCO)CC2)c2cc3c(cc2o1)CCC3,–,–,–,–,17,–,–,–,33
CCc1cc(=O)oc2c(C)c(OCC(=O)N3CCC[C@@H]3C(=O)O)ccc12,–,–,–,–,22.8,–,38.7,–,29.1
CN1CCN(C(=O)CCn2c(=O)c3cccn3c3cccnc32)CC1,–,–,–,–,13.6,–,–,–,26.0
CN1CCN(c2ccc(NC(=O)c3ccc(-c4ccc(Br)cc4)o3)cc2)CC1,–,–,–,–,23.9,–,–,–,33.5
CCOC(=O)c1sc2nc3n(c(=O)c2c1C)CCC3,–,–,–,–,–,·,·,·,·
CN(C)S(=O)(=O)c1cccc(NC(=S)NN=C(Cc2ccccc2)Cc2ccccc2)c1,–,–,–,–,15,–,–,–,–
CCCc1cc(=O)oc2cc(OC(C)C(=O)NCCCn3ccnc3)ccc12 (configuration not stated),–,–,–,–,–,·,·,·,·
O=C(O)CC1C(=O)NCCN1Cc1cccs1 (configuration not stated),–,–,–,–,–,·,·,·,·
CCCc1cc(=O)oc2cc(OCC(=O)NC3CCN(Cc4ccccc4)CC3)ccc12,–,–,–,–,–,·,·,·,·
CCCCN1CC(COCc2ccccc2)Oc2ccccc2S1(=O)=O (configuration not stated),·,–,–,·,·,·,·,·,·
O=C(C1CCN(c2nnc(-n3cccc3)s2)CC1)N1CCOCC1,–,–,–,–,–,·,·,·,·
COc1ccc(-n2c(-c3ccc(Br)cc3)c[n+]3c2CCC3)cc1,–,–,–,–,–,·,·,·,·
O=C(CSc1ccccc1)Nc1ccccc1C(=O)O,–,–,–,–,–,·,·,·,·
CC(=O)c1c(C)n(-c2ccc(Cl)cc2)c2ccc(O)cc12,–,–,–,–,14,–,24,–,16
CNC(C)C#Cc1ccc2c(=O)c3c(OC)cccc3oc2c1 (configuration not stated),–,–,·,–,14,–,–,–,31
CCN1C(=O)[C@H]2[C@@H](c3ccc(-c4ccc(F)cc4)c(OC)c3)N[C@@](Cc3ccccc3)(C(=O)OC)[C@H]2C1=O,·,–,–,·,·,·,·,·,·
CCOc1ccc(OCCCC(=O)O)cc1,–,–,–,–,–,·,·,·,·
CN1CCN(S(=O)(=O)c2ccc(NC(=S)NC(=O)c3ccccc3)cc2)CC1,–,–,–,–,34,–,–,–,63
COc1ccc2c(c1)CN(C)S(=O)(=O)c1ccccc1-2,·,–,–,·,·,·,·,·,·
